Data taken from ChEMBL document CHEMBL1250448, “Inhibitor hijacking of Akt activation” (Nat Chem Biol, 2009).

Tests used:
[1] = biological target: Calcium/calmodulin-dependent protein kinase type II subunit alpha (Homo sapiens) (UniProt Q9UQM7); experiment: Inhibition of CAMK2A at 1 uM in presence of 10 uM ATP by Select Screen kinase assay relative to untreated control
Outline: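 Single-point screen at 1 μM against a panel of 220 purified kinases, run by Invitrogen staff as a SelectScreen profiling service. Read-out is percent inhibition of kinase activity.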

[2] = biological target: T1, Mitogen-activated protein kinase 13 (Homo sapiens) (UniProt O15264); experiment: Inhibition of MAPK13 at 1 uM in presence of 10 uM ATP by Select Screen kinase assay relative to untreated control
T1 sequence (whole entry): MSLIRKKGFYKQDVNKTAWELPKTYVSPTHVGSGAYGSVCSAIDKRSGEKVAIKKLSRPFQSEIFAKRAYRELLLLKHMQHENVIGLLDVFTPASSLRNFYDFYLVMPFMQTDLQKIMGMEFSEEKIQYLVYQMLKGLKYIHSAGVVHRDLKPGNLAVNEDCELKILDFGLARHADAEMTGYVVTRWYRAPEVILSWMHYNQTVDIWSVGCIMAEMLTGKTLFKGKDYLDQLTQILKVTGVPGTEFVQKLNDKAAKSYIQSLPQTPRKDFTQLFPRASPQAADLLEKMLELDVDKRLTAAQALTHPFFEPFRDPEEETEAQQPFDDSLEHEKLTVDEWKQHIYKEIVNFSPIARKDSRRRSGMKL
Outline: (§1)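 Single-concentration profiling at 1 μM against a panel of 220 purified kinases, run as an outsourced SelectScreen kinase profiling service. Activity is expressed as percent inhibition.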

[3] = biological target: Mitogen-activated protein kinase kinase kinase 8 (Homo sapiens) (UniProt P41279); experiment: Inhibition of MAP3K8 at 1 uM in presence of 100 uM ATP by Select Screen kinase assay relative to untreated control; outline: as §1
Mitogen-activated protein kinase kinase kinase 8 (Homo sapiens), sequence (P41279 whole entry): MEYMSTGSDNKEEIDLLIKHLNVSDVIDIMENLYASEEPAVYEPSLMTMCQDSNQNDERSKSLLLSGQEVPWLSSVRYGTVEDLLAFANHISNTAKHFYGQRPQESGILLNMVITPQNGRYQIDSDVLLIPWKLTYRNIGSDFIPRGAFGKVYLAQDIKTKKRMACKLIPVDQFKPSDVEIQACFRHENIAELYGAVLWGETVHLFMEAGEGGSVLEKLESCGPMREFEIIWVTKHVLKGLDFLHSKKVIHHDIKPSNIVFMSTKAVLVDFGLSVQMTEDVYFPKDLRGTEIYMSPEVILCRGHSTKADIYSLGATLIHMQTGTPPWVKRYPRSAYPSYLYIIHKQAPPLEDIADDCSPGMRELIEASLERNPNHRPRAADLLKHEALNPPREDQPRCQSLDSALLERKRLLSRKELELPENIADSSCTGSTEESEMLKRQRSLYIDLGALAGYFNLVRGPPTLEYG

[4] = biological target: T2, Dual specificity mitogen-activated protein kinase kinase 6 (Homo sapiens) (UniProt P52564); experiment: Inhibition of MAP2K6 at 1 uM in presence of 100 uM ATP by Select Screen kinase assay relative to untreated control; outline: as §1
T2 sequence (whole entry): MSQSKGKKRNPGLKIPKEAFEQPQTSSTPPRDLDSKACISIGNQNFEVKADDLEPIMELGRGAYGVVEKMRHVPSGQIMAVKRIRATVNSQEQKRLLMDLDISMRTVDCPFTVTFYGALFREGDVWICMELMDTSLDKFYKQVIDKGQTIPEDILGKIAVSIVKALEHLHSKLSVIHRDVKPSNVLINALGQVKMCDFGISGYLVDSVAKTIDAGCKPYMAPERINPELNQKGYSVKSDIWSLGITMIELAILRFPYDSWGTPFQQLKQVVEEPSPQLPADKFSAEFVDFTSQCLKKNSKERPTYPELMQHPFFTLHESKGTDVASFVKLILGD

[5] = biological target: Tyrosine-protein kinase Yes (Homo sapiens) (UniProt P07947); experiment: Inhibition of YES1 at 1 uM in presence of 10 uM ATP by Select Screen kinase assay relative to untreated control
Tyrosine-protein kinase Yes (Homo sapiens), sequence (P07947 2-543 limits assumed): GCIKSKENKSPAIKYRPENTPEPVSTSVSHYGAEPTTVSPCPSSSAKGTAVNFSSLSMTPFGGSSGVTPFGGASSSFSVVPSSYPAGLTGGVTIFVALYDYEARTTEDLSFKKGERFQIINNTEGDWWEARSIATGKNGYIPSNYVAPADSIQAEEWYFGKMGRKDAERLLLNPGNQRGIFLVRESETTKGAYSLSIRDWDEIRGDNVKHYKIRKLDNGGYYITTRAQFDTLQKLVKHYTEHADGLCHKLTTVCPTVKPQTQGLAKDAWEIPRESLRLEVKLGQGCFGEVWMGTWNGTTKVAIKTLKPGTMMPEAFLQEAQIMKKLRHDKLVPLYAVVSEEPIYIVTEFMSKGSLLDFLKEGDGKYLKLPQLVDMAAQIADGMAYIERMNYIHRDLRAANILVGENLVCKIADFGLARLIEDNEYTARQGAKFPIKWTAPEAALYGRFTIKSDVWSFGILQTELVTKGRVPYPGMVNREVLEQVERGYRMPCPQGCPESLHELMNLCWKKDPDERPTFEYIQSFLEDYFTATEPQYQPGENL
Outline: (§2)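 Commercial SelectScreen profiling panel of 220 purified kinases. Each kinase was tested at a single inhibitor concentration of 1 μM, and activity was expressed as percent inhibition.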

[6] = biological target: T3, Serine/threonine-protein kinase TAO2 (Homo sapiens) (UniProt Q9UL54); experiment: Inhibition of TAOK2 at 1 uM in presence of 10 uM ATP by Select Screen kinase assay relative to untreated control; outline: as §2
T3 sequence (whole entry): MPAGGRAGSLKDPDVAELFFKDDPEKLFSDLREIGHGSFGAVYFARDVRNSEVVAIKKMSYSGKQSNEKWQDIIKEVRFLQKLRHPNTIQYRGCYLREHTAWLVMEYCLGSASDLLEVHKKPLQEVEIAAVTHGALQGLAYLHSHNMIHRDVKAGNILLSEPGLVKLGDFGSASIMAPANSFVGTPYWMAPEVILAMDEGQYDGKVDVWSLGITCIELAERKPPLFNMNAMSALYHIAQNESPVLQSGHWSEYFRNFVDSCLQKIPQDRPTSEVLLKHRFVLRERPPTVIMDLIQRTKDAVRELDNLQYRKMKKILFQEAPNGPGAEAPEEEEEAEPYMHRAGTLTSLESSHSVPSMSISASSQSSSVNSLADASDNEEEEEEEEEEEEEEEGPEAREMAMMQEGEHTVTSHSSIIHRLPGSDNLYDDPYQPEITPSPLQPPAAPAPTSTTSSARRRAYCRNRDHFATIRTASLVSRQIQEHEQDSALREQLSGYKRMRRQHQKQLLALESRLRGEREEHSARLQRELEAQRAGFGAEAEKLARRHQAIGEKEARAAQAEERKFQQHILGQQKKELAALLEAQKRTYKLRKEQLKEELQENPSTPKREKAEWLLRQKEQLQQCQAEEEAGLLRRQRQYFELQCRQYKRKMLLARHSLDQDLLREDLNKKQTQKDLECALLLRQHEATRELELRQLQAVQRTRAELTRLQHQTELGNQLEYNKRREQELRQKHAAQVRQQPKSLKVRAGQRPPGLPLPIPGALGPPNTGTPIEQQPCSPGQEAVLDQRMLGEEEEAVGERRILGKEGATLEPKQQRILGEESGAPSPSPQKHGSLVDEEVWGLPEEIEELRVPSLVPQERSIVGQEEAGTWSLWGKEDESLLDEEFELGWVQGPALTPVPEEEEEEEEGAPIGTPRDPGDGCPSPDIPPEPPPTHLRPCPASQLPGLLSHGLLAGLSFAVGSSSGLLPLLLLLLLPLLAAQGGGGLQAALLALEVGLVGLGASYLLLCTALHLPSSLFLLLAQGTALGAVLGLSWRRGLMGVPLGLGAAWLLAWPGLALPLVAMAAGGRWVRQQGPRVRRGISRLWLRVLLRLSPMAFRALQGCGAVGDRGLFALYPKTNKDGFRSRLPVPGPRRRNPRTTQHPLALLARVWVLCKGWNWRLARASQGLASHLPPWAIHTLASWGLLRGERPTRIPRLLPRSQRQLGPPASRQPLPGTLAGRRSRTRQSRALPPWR

Calcium/calmodulin-dependent protein kinase type II subunit alpha (Homo sapiens), sequence (Q9UQM7 whole entry): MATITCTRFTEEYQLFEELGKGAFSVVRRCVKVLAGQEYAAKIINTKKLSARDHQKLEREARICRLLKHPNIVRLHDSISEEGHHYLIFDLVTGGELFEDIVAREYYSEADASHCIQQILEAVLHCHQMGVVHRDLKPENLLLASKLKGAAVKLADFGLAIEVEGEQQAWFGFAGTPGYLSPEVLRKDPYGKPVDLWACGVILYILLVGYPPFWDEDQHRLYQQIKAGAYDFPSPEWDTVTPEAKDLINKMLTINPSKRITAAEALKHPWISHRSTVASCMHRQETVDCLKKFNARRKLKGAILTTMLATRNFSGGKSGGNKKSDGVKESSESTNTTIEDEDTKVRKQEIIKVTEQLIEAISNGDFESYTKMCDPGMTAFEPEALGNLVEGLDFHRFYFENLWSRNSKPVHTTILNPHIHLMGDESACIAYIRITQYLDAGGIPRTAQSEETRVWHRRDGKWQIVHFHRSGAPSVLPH

inhibition [1] [%] | inhibition [2] [%] | inhibition [3] [%] | inhibition [4] [%] | inhibition [5] [%] | inhibition [6] [%] | Structure (SMILES)
16 | 12 | 17 | 11 | 20 | 2 | COc1ccccc1N1CCN(c2ncnc3[nH]nc(Br)c23)CC1
79 | 27 | 54 | 25 | 36 | 82 | O=C(NCCCNc1nc(Nc2cccc(NC(=O)N3CCCC3)c2)ncc1I)c1cccs1

Structure (SMILES) | inhibition [1] [%] | inhibition [2] [%] | inhibition [3] [%] | inhibition [4] [%] | inhibition [5] [%] | inhibition [6] [%]
Cc1n[nH]c2ccc(-c3cncc(OC[C@@H](N)Cc4c[nH]c5ccccc45)c3)cc12 | 80 | 36 | 50 | 40 | 20 | 35
